Assay outcomes from PubChem.
This is a sample that favours compounds with a hit; in the whole collection about 3% have one here.
CendR NRP1 mod = alters CendR peptide binding to human NRP-1 | inhibition, % at 25 µM | O14786 | FAM-RPARPAR peptide binding to NRP-1, fluorescence polarization | 0.85% of 360,000 active;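 active = inhibition or corrected inhibition above about 18%, plus a signal ratio from 0.5 to 1.5, limit read from the data, passing the limit was not always enough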
Target sequence (O14786 whole entry, looked up): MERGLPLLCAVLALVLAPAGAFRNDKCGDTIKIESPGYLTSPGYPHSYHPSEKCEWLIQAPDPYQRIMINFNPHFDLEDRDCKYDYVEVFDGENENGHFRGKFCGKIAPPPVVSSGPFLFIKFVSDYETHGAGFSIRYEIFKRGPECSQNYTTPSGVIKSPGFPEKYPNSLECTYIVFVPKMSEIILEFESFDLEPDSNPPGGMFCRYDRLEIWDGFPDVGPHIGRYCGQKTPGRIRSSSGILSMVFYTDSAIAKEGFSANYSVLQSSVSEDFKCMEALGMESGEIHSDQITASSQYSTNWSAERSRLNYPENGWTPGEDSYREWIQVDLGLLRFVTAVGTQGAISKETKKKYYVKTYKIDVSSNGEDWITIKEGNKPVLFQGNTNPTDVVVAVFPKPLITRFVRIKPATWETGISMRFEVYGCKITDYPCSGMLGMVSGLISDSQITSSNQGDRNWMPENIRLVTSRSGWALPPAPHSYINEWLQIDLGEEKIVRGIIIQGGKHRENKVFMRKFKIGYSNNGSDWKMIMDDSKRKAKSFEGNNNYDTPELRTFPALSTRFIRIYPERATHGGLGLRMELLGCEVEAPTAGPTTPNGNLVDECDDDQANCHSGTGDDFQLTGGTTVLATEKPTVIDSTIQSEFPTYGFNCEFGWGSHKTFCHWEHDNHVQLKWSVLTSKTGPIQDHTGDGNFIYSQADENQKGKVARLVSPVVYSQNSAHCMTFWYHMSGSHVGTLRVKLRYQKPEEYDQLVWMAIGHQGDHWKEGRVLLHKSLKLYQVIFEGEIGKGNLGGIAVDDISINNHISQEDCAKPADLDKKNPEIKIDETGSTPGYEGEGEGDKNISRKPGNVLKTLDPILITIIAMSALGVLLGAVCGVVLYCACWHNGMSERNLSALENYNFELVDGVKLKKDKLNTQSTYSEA
T cruzi repl = blocks replication of Trypanosoma cruzi; T. cruzi beta-gal in NIH3T3, luminescence, 90 h; inhibition, % (test concentration not listed); 1.4% of 300,000 active;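 active = mean inhibition across valid replicates above about 55%, limit read from the data; inconclusive = mean below that limit but half or more replicates reach it; inactive = mean below it, under half of replicates reach it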;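 also: signal also drops with host cell toxicity which is not excluded here; higher percent means less beta-gal luminescence so fewer parasites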
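System: NIH/3T3 fibroblasts plus reporter T. cruzi. Medium: DMEM plus 2% FBS. Probe or stimulus: 5000 reporter trypomastigotes per well. Compound: single 50 nL compound addition per well in DMSO. Incubation: co-culture of at least 90 h after 3 h attachment. Detection: GalScreen β-gal luminescence, detergent lysis, 60 min. Evaluation: parasite load inhibition, %.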
V-ATPase pH = alters yeast V-ATPase proton transport. S. cerevisiae, pHLuorin cytosolic pH fluorescence. response, % at 10 µM. 0.37% of 350,000 active. AID 504577; in the data active = response mostly above about 7.3%, no sharp cut-off; inactive = mostly below about 5.4%; also: actives read high
AI-2 QS mod = modulators of Vibrio harveyi AI-2 quorum sensing system; activity change, % at 7.5 µM; 0.4% of 300,000 active; Vibrio harveyi JMH597 AI-2 luminescence/OD600 ratio, 9 h; stronger effect = lower value; strain lacks LuxN and CqsS sensors; 0 = neutral-control median; in the data active = activity change below about -75%, passing the limit was not always enough; inconclusive = no clear call, values can overlap the other calls;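 also: luminescence divided by OD600 gain over 9 h not by final OD600 alone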
Yeast superoxide = caloric restriction mimetics inhibiting age-related superoxide in yeast | S. cerevisiae aged cells, superoxide DHE fluorescence; stronger effect = lower value | superoxide response (% of plate mean), % at 10 µM | 0.18% of 330,000 active | AID 2690;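 active = superoxide response under a set limit, about three screen SD below normal, cut at about 65% in these data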;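 also: yeast aged for seven days with compound at 30 °C before DHE staining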
HIF activator = HIF pathway transcriptional activation | U2OS HRE-luciferase reporter, luminescence; normalized: DMSO 0%, desferrioxamine 100% | activation, % at 7.5 µM (by protocol) | 0.32% of 300,000 active | AID 1910;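 active = mean activation of at least 10% of the iron chelator positive control signal, with at least half of replicates also reaching 10%; inconclusive = mean and replicate majority disagree about reaching 10%; inactive = mean and most replicates under 10%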
A number is an active result; . = inactive; ? = inconclusive; / = no result given.

SMILES	CendR NRP1 mod	T cruzi repl	V-ATPase pH	AI-2 QS mod	Yeast superoxide	HIF activator
CCOc1c2ccc(C(=O)NCc3ccc4c(c3)OCO4)cc2nn1CCOC	18.0	.	.	.	.	.
COc1ccc(CC(=O)NCC2CCCN(Cc3cccc(C(F)(F)F)c3)C2)cc1 (centres undefined)	.	.	.	.	.	.
COc1ccc(S(=O)(=O)NCC(c2cccnc2)N2CCN(c3ccc(F)cc3)CC2)cc1C (centres undefined)	.	.	.	.	/	.
O=C(Nc1ccnn1C1CCN(C(=O)c2c(F)cccc2F)CC1)C1CC1	25	.	.	.	.	.
Cc1ccccc1C(=O)Nc1ccccc1-n1cccc1	.	.	.	.	.	/
C=CCOc1c(Cl)cc(CNc2ccc(N(C)C)cc2)cc1OC	.	.	.	/	.	.
Cc1ccc(N(C(=O)Cn2nnc3ccccc32)C(C(=O)NCc2ccco2)c2cccnc2)cc1 (centres undefined)	.	.	.	.	.	.
Cc1cccc(N(Cc2ccccc2)C(=O)CCl)c1	.	72.1	.	.	/	.
Cc1cccc(-c2noc(Cc3ccccc3)n2)c1	.	.	.	.	.	.
O=C(CN1C(=O)COc2ccc(Cl)cc21)Nc1ccc2c(c1)OCCO2	.	.	.	.	.	82
OCCNc1ncnc2c1c(-c1ccccc1)c(-c1ccccc1)n2Cc1ccco1	.	.	.	.	.	.
C=CCn1c(=NC(=O)c2cc(-c3cccs3)nc3ccccc23)sc2cc(S(N)(=O)=O)ccc21	.	.	.	.	.	.
Cc1onc(-c2ccccc2Cl)c1C(=O)O/N=C(\N)c1ccccc1	.	59	.	.	.	.
O=S(=O)(NCC(c1cccnc1)N1CCN(Cc2ccccc2)CC1)c1ccc(Cl)cc1 (centres undefined)	.	58	.	.	.	.
C=CCN1C=C2C(=O)C(C)(OC(=O)c3cccs3)C(=O)C=C2C=C1CCCC(=O)OC (centres undefined)	28	.	.	.	.	.
COCCCNC(=S)N/N=C/c1ccc(OC)cc1	.	.	.	.	.	.
Cc1cc(C)cc(NC(=O)CSc2ccc(-c3ccccn3)nn2)c1	.	.	.	.	.	10.4
O=C(c1ccco1)N1CCN(C(=O)c2cc(-c3ccncc3)nc3ccc(Br)cc23)CC1	.	56	.	.	.	.
CCc1nnc(SCC(=O)Nc2ccc3c(c2)OCO3)n1CC	28	.	.	.	.	.
O=C(Oc1ccc2c(=O)c(Oc3ccc4ccccc4c3)coc2c1)c1cncc(Br)c1	.	.	.	-83.1	.	.
O=C(CCl)N(c1ccccc1)C1CCCCC1	.	65	.	.	.	.
COc1cccc(CNC(=O)c2ccccc2N)c1	.	.	.	.	.	.
Cc1ccc(N2C(=O)c3ccccc3NC2C(C)Cc2ccc3c(c2)OCO3)cc1 (centres undefined)	.	55	.	.	.	.
CCN(CC)c1ncnc2c1ncn2[C@H]1CN(CCOC)C[C@@H](CO)O1	.	/	/	/	/	/
COc1ccc(CCN(Cc2cccs2)S(=O)(=O)c2ccc(S(=O)(=O)N3CCCCCC3)cc2)cc1OC	.	.	.	.	.	.
SMILES	CendR NRP1 mod	T cruzi repl	V-ATPase pH	AI-2 QS mod	Yeast superoxide	HIF activator
O=C(NC1CCS(=O)(=O)C1)C1CCCC1 (centres undefined)	.	.	.	.	.	.
CCOc1ccc(Br)cc1C1C(C(=O)OC)=C(N)Oc2cc(N(C)C)ccc21 (centres undefined)	.	69	/	.	.	.
CCCc1c(O)c2ccccc2[nH]c1=O	26	.	.	.	.	.
Cc1cc(C(=O)OCC(=O)Nc2cccc(S(N)(=O)=O)c2)c(C)o1	.	/	.	/	.	/
CCC1Sc2ccccc2N(CC(=O)NCc2ccccc2OC)C1=O (centres undefined)	.	.	.	.	.	.
CN(C)S(=O)(=O)c1cccc(NC(=O)CN(CCO)CC(=O)Nc2cccc(S(=O)(=O)N(C)C)c2)c1	.	.	.	.	.	.
COc1ccccc1NC(=O)C/C(C)=N/NC(=O)c1ccccn1	.	.	.	.	.	.
O=C(NCC1CCCN(Cc2ccccc2F)C1)c1cccc(C(F)(F)F)c1 (centres undefined)	.	66.3	.	.	.	.
Cc1ccc(-c2csc(NC(=O)c3ccc(-c4ccccc4)cc3)n2)o1	.	.	.	.	.	.
CCC(=O)Nc1nc2ccc([N+](=O)[O-])cc2s1	.	63	.	.	.	.
CCN(CC)S(=O)(=O)c1cccc(C(=O)N/N=C/c2ccc([N+](=O)[O-])o2)c1	.	56	.	.	.	.
COc1cc(NC(=O)C2CCN(S(=O)(=O)c3cccs3)CC2)c(C(=O)O)cc1OC	.	/	.	/	/	/
Cc1ccc2nc(C3CCCN(C(=S)Nc4ccccc4C)C3)[nH]c2c1 (centres undefined)	.	67	.	.	.	.
CN(C)CCCNC(=O)c1ccc(-c2nc(-c3ccc(Cl)cc3)cs2)cc1	.	65	.	.	.	.
CC(=O)C1=NN(c2ccccc2)C(c2ccc3c(c2)OCO3)N1c1ccccc1 (centres undefined)	.	.	.	.	.	.
CCNC(=O)NC(=O)CSc1ccc2ccccc2c1	.	.	.	.	.	.
COc1ccc(S(=O)(=O)Nc2cccc3c2O[C@H](CN(C)S(=O)(=O)c2cn(C)cn2)[C@@H](C)CN([C@H](C)CO)C3=O)cc1	26	/	.	/	.	/
CCOC(=O)N1CCN(c2nc(C)c3c(n2)CC(C)CC3=O)CC1 (centres undefined)	.	.	.	.	.	.
N=c1ccn(Cc2cccc(F)c2)cc1	.	.	.	.	.	.
Cn1cccc1Cc1nnc(SCC(=O)N2CCCCCC2)n1-c1ccc(F)cc1	.	.	.	.	.	.
C=CCOc1ccc(/C=C2\SC(=Nc3cccnc3)NC2=O)cc1	.	.	.	.	.	84
Cc1ccc(/C=C(\C#N)c2nn(-c3ccccc3)c(N)c2C#N)cc1	.	.	.	.	.	9.8
O=C(CCCC(=O)OCC(Cl)=C(Cl)Cl)Nc1cccc2ccccc12	.	.	.	.	.	.
Cc1cc(C)cc(Oc2ncnc3c2ncn3Cc2c(Cl)cccc2Cl)c1	.	60	.	.	.	.
Oc1ccc(Cl)cc1Cc1cc(Cl)ccc1O	.	.	.	-112.3	.	.
SMILES	CendR NRP1 mod	T cruzi repl	V-ATPase pH	AI-2 QS mod	Yeast superoxide	HIF activator
C/C(=N\NC(=O)c1cc(-c2cccc(OC(C)C)c2)nc2ccccc12)c1cccnc1	.	63.5	.	.	.	.
CN=c1scc(-c2ccccc2F)n1/N=C(\C)c1cccnc1	.	55.0	.	.	.	.
CCCn1nc2cc(C(=O)NCc3ccc(OC(F)(F)F)cc3)ccc2c1OCC	18.8	.	.	.	/	.
COc1ccc(S(=O)(=O)NCC(c2cccnc2)N2CCN(c3ccccc3)CC2)cc1C (centres undefined)	.	63	.	.	.	.
CCOC(=O)C1CCN(C(=O)CCc2nc3sc4c(c3c(=O)[nH]2)CCCC4)CC1	.	.	.	.	.	.
CCc1nnc(NS(=O)(=O)c2ccc(NC(=S)NC(=O)c3ccncc3)cc2)s1	.	.	.	.	.	.
COc1ccc2[nH]c3c(=O)n(/N=C/c4ccc(OC)c(CN5CCCC5)c4)c(C)nc3c2c1	.	64.7	.	.	.	.
